Here are results for 5 compounds from ChEMBL document CHEMBL3632517, “Chemical conjugation of 2-hexadecynoic acid to C5-curcumin enhances its antibacterial activity against multi-drug resistant bacteria” (Bioorg Med Chem Lett, 2015).

In brackets after ≈: the same amount, converted by molar mass. Activity calls are given as the source filed them. The rule behind the calls is not given here.

In data set [1] the test system is Staphylococcus aureus. Nature of the data set: Antibacterial activity against methicillin-resistant Staphylococcus aureus CIMRSA1 after 18 to 24 hrs by spectrophotometric analysis. Format: functional, organism-based.
The subject of data set [2] is Staphylococcus aureus. Kind of data set: Antibacterial activity against methicillin-resistant Staphylococcus aureus CIMRSA4 after 18 to 24 hrs by spectrophotometric analysis. Format: functional, organism-based.
Data set [3] deals with Staphylococcus aureus. Kind of data set: Antibacterial activity against methicillin-resistant Staphylococcus aureus ATCC 43300 after 18 to 24 hrs by spectrophotometric analysis. Format: functional, organism-based.
The test system of another data set is Vero. Nature of the data set: Cytotoxicity against African green monkey Vero cells after 3 days by CTG luminescent cell viability assay. In kind it is cell-based. The following applies: Chlorocebus sabaeus, 72 h.
In data set [4] the test system is Staphylococcus aureus. Nature of the data set: Antibacterial activity against methicillin-resistant Staphylococcus aureus CIMRSA7 after 18 to 24 hrs by spectrophotometric analysis. Format: functional, organism-based.
The nature of data set [5]: Therapeutic index, ratio of IC50 for human PBMC to IC50 for methicillin-resistant Staphylococcus aureus CIMRSA6. The following applies: read-out: Ratio IC50. An outline of the steps: (§1)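 Therapeutic index is PBMC cytotoxicity IC50 divided by the antibacterial IC50 against each MRSA strain. PBMCs came from healthy volunteers, and their viability was read by CTG luminescent cell viability assay. Experiments were run in triplicate (N = 3).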

A short description of data set [6]: Therapeutic index, ratio of IC50 for human PBMC to IC50 for methicillin-resistant Staphylococcus aureus ATCC 43300. Conditions: read-out: Ratio IC50. In outline: as §1
A short description of data set [7]: Therapeutic index, ratio of IC50 for human PBMC to IC50 for methicillin-resistant Staphylococcus aureus CIMRSA1. The following applies: read-out: Ratio IC50. In outline:
as §1

Data set [8] in a line: Therapeutic index, ratio of IC50 for human PBMC to IC50 for methicillin-resistant Staphylococcus aureus CIMRSA7. The following applies: read-out: Ratio IC50. An outline of the steps:
as §1

Data set [9] is described as follows: Therapeutic index, ratio of IC50 for human PBMC to IC50 for methicillin-resistant Staphylococcus aureus CIMRSA4. The following applies: read-out: Ratio IC50. In outline:
as §1

The nature of data set [10]: Therapeutic index, ratio of IC50 for human PBMC to IC50 for methicillin-resistant Staphylococcus aureus CIMRSA5. Conditions: read-out: Ratio IC50. An outline of the steps:
as §1

The next data set has as its target DNA gyrase (Staphylococcus aureus, UniProt P0A0K8+P20831). Kind of data set: (§2) Inhibition of supercoiling activity of Staphylococcus aureus DNA gyrase using relaxed pHOT1 plasmid DNA after 60 mins using ethidium bromide staining by […]electrophoresis analysis. Format: protein-complex assay.
A short description of data set [11]: Therapeutic index, ratio of IC50 for human PBMC to IC50 for methicillin-resistant Staphylococcus aureus CIMRSA2. Conditions: read-out: Ratio IC50. In outline:
as §1

The test system of data set [12] is Staphylococcus aureus. Kind of data set: Antibacterial activity against methicillin-resistant Staphylococcus aureus CIMRSA6 after 18 to 24 hrs by spectrophotometric analysis. Format: functional, organism-based.
A further data set deals with PBMC. Nature of the data set: Cytotoxicity against human PBMC after 3 days by CTG luminescent cell viability assay. In kind it is cell-based. The following applies: 72 h.
Data set [13] concerns Staphylococcus aureus. Kind of data set: Antibacterial activity against methicillin-resistant Staphylococcus aureus CIMRSA5 after 18 to 24 hrs by spectrophotometric analysis. Format: functional, organism-based.
In the next data set the test system is Escherichia coli. Kind of data set: Antibacterial activity against Escherichia coli ATCC 25922 after 18 to 24 hrs by spectrophotometric analysis. Format: functional, organism-based.
Data set [14] has as its system Staphylococcus aureus. Nature of the data set: Antibacterial activity against methicillin-resistant Staphylococcus aureus CIMRSA3 after 18 to 24 hrs by spectrophotometric analysis. Format: functional, organism-based.
Data set [15] is described as follows: Therapeutic index, ratio of IC50 for human PBMC to IC50 for methicillin-resistant Staphylococcus aureus CIMRSA3. The following applies: read-out: Ratio IC50. An outline of the steps:
as §1

In data set [16] the test system is Staphylococcus aureus. Nature of the data set: Antibacterial activity against methicillin-resistant Staphylococcus aureus CIMRSA2 after 18 to 24 hrs by spectrophotometric analysis. In kind it is functional, organism-based.
Data set [17] addresses DNA gyrase (Staphylococcus aureus) (UniProt P0A0K8+P20831). Described as §2. In kind it is protein-complex assay.
The nature of data set [18]: Ratio of IC50 for human PBMC to IC50 for African green monkey Vero cells. The following applies: human PBMC versus Vero cells, read-out: Ratio IC50. Format: cell-based.

DNA gyrase (Staphylococcus aureus), sequence (P0A0K8 2-644 limits assumed): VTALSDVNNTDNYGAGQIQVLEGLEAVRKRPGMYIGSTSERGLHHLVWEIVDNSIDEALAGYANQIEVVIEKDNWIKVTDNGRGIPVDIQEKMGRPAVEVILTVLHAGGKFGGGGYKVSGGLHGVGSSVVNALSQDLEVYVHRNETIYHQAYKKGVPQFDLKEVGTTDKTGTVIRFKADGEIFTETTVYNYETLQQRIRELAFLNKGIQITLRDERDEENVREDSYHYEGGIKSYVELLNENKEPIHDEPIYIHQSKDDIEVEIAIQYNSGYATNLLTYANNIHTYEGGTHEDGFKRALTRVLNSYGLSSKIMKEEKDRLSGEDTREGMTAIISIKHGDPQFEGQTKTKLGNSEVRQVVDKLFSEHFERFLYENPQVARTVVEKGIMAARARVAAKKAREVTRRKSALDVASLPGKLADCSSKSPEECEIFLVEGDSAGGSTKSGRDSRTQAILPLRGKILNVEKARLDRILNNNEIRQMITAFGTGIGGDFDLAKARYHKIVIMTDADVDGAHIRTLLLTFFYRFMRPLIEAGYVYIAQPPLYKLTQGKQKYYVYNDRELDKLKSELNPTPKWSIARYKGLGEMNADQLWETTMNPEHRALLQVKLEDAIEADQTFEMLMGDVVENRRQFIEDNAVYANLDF
DNA gyrase (Staphylococcus aureus), sequence (P20831 whole entry partner): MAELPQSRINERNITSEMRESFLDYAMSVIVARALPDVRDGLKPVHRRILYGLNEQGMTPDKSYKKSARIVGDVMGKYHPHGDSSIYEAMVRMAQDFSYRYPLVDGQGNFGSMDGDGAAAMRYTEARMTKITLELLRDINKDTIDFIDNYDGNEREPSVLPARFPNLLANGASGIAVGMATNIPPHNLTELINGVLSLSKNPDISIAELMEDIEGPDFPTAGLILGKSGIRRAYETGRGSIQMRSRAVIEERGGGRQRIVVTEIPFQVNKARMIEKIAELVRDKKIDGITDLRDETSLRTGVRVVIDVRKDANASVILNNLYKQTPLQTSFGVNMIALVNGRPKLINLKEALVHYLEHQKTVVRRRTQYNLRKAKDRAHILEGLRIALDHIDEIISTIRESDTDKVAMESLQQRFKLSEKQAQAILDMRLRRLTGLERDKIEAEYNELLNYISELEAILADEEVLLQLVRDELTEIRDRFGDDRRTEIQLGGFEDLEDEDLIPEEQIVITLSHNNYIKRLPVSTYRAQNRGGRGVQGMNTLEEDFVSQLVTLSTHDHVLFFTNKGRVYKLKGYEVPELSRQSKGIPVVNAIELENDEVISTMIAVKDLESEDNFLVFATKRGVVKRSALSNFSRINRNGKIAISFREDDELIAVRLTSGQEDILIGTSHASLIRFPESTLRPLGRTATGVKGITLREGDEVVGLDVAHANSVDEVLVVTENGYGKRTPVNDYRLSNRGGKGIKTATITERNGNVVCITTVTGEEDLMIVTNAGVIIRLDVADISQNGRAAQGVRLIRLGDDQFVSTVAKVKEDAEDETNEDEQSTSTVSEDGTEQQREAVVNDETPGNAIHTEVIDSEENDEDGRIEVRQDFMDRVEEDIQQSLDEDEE
DNA gyrase, sequence (P0A0K8 whole entry): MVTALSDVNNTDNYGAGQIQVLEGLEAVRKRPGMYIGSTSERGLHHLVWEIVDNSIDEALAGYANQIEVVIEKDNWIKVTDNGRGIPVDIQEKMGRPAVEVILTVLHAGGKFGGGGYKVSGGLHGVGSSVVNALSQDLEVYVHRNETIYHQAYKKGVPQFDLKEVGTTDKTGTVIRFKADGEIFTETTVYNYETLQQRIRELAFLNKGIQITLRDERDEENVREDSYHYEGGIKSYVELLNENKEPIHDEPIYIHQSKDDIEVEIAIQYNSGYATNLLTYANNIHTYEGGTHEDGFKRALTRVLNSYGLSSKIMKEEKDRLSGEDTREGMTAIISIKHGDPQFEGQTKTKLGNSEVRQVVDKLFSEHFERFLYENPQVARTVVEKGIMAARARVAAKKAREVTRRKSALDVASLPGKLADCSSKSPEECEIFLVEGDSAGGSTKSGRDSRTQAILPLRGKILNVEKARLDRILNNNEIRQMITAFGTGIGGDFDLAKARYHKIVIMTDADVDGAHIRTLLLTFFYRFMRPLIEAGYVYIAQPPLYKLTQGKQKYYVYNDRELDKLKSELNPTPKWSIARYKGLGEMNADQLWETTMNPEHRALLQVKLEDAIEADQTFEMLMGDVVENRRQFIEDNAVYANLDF
DNA gyrase, sequence (P20831 whole entry): as the sequence (P20831 whole entry partner) above

One may read the IC50 as the concentration that gives 50% inhibition. By MIC is commonly meant the lowest concentration that inhibits growth of the organism. Regarding `CCCCCCCCCCCCCC#CC(=O)Oc1ccc(/C=C/C(=O)/C=C/c2ccc(OC(=O)C#CCCCCCCCCCCCCC)c(OC)c2)cc1OC`, the IC50 in the data set on Staphylococcus aureus [1] was 30.3 µg/mL (≈ 38.1 µM); in the data set with Staphylococcus aureus [2], 24.9 µg/mL (≈ 31.3 µM); in the data set on Staphylococcus aureus [3], 39.5 µg/mL (≈ 49.7 µM); in the data set with Vero, greater than 100 µg/mL; in the data set with Staphylococcus aureus [4], 34.2 µg/mL (≈ 43 µM); on DNA gyrase it was 126 µM. For the same compound, the IC50 in the data set on Staphylococcus aureus [12] was 38.9 µg/mL (≈ 48.9 µM); with PBMC, 247 µg/mL (≈ 310 µM); in the data set with Staphylococcus aureus [13] it was 25.4 µg/mL (≈ 31.9 µM); in the data set on Escherichia coli, greater than 1000 µg/mL; with Staphylococcus aureus [14], 34.2 µg/mL (≈ 43 µM); in the data set on Staphylococcus aureus [16] it was 34.9 µg/mL (≈ 43.9 µM). In addition, the MIC in the data set on Staphylococcus aureus [1] was 62.5 µg/mL (≈ 78.6 µM); in the data set on Staphylococcus aureus [2], 31.3 µg/mL (≈ 39.4 µM); in the data set with Staphylococcus aureus [3], 62.5 µg/mL (≈ 78.6 µM); in the data set on Staphylococcus aureus [4] it was 62.5 µg/mL (≈ 78.6 µM); against Staphylococcus aureus [12], 62.5 µg/mL (≈ 78.6 µM); in the data set on Staphylococcus aureus [13] it was 31.3 µg/mL (≈ 39.4 µM). Also, the MIC in the data set on Staphylococcus aureus [14] and in the data set with Staphylococcus aureus [16] was 62.5 µg/mL (≈ 78.6 µM) throughout. In addition, the selectivity ratio was 6.3 in data set [5]; 6.2 in data set [6]; 8.1 in [7]; 7.2 in [8]; 9.9 in [9]; 9.7 in [10]. The selectivity ratio in data set [11] turned out to be 7.1; in data set [15], 7.2.
Consider `COc1cccc(OC)c1C(=O)N[C@@H]1C(=O)N2[C@@H]1SC(C)(C)[C@@H]2C(=O)O` [METHICILLIN], for which the IC50 was found to be 2.2 µg/mL (≈ 5.78 µM) in the data set with Staphylococcus aureus [1]; 11.8 µg/mL (≈ 31 µM) in the data set with Staphylococcus aureus [2]; 0.98 µg/mL (≈ 2.58 µM) in the data set on Staphylococcus aureus [3]; 1.3 µg/mL (≈ 3.42 µM) in the data set with Staphylococcus aureus [4]; 1.2 µg/mL (≈ 3.15 µM) with Staphylococcus aureus [12]; 1.9 µg/mL (≈ 4.99 µM) in the data set on Staphylococcus aureus [13]. Moreover, the IC50 with Escherichia coli is greater than 1000 µg/mL; in the data set with Staphylococcus aureus [14] it was 2.2 µg/mL (≈ 5.78 µM); in the data set on Staphylococcus aureus [16], 11.8 µg/mL (≈ 31 µM). The MIC against Staphylococcus aureus [1] worked out at 7.8 µg/mL (≈ 20.5 µM); in the data set with Staphylococcus aureus [2], 31.3 µg/mL (≈ 82.3 µM); with Staphylococcus aureus [3], 1.95 µg/mL (≈ 5.13 µM); in the data set with Staphylococcus aureus [4] it was 3.9 µg/mL (≈ 10.3 µM); in the data set on Staphylococcus aureus [13] it was 3.9 µg/mL (≈ 10.3 µM); with Staphylococcus aureus [14] it was 3.9 µg/mL (≈ 10.3 µM). The same compound showed an MIC in the data set on Staphylococcus aureus [16] of 31.3 µg/mL (≈ 82.3 µM).
Turning to `CCCCCCCCCCCCCCCC(=O)Oc1ccc(/C=C/C(=O)/C=C/c2ccc(OC(=O)CCCCCCCCCCCCCCC)c(OC)c2)cc1OC`, the IC50 with Staphylococcus aureus [1], in the data set with Staphylococcus aureus [2], with Staphylococcus aureus [3], in the data set with Staphylococcus aureus [4], with Staphylococcus aureus [12] and in the data set with Staphylococcus aureus [13] was greater than 1000 µg/mL in each case. Moreover, the IC50 in the data set on Escherichia coli, in the data set on Staphylococcus aureus [14] and with Staphylococcus aureus [16] was greater than 1000 µg/mL each time. In addition, the inhibition result in data set [17] was “inactive”.
In the case of `CCCCCCCCCCCCCCCC(=O)O` [PALMITIC ACID], the IC50 in the data set on Staphylococcus aureus [1], with Staphylococcus aureus [2], in the data set with Staphylococcus aureus [3], in the data set with Staphylococcus aureus [4], in the data set with Staphylococcus aureus [12] and with Staphylococcus aureus [13] was greater than 1000 µg/mL each time. The IC50 in the data set with Escherichia coli, with Staphylococcus aureus [14] and with Staphylococcus aureus [16] was greater than 1000 µg/mL each time.
With `COc1cc(/C=C/C(=O)/C=C/c2ccc(O)c(OC)c2)ccc1O`, the 50% inhibitory concentration (IC50) worked out at 141 µg/mL (≈ 432 µM) with Staphylococcus aureus [1]; 185 µg/mL (≈ 567 µM) in the data set on Staphylococcus aureus [2]; 111 µg/mL (≈ 341 µM) in the data set on Staphylococcus aureus [3]; 5.7 µg/mL (≈ 17.5 µM) with Vero; 303 µg/mL (≈ 929 µM) in the data set on Staphylococcus aureus [4]; 195 µg/mL (≈ 597 µM) with Staphylococcus aureus [12]. Also, the concentration for half-maximal inhibition (IC50) with PBMC is 46.9 µg/mL (≈ 144 µM); in the data set with Staphylococcus aureus [13], 202 µg/mL (≈ 620 µM); in the data set on Escherichia coli, greater than 1000 µg/mL; in the data set on Staphylococcus aureus [14] it was 124 µg/mL (≈ 379 µM); in the data set on Staphylococcus aureus [16], 133 µg/mL (≈ 409 µM). In addition, the MIC came to 250 µg/mL (≈ 766 µM) against Staphylococcus aureus [1]; 500 µg/mL (≈ 1530 µM) in the data set on Staphylococcus aureus [2]; 250 µg/mL (≈ 766 µM) in the data set with Staphylococcus aureus [3]; 500 µg/mL (≈ 1530 µM) against Staphylococcus aureus [4]; 500 µg/mL (≈ 1530 µM) against Staphylococcus aureus [12]; 500 µg/mL (≈ 1530 µM) in the data set with Staphylococcus aureus [13]. Besides, the MIC in the data set with Staphylococcus aureus [14] and against Staphylococcus aureus [16] was 250 µg/mL (≈ 766 µM) each time. Further, the selectivity ratio in [5] came out at 0.2; in data set [6], 0.4; in data set [7], 0.3; in data set [8], 0.2; in data set [9], 0.3; in data set [10] it was 0.2. For the same compound, the selectivity ratio in data set [11] worked out at 0.4; in data set [18], 8.2; in [15], 0.4. For the same compound, the inhibition result in data set [17] is “inactive”.
